Results taken from ChEMBL document CHEMBL3867440, “Hernandezine, a Bisbenzylisoquinoline Alkaloid with Selective Inhibitory Activity against Multidrug-Resistance-Linked ATP-Binding Cassette Drug Transporter ABCB1” (J Nat Prod, 2016).

Assays:
[1] = target: T1, ATP-dependent translocase ABCB1 (Homo sapiens, UniProt P08183); assay: Inhibition of ABCB1 in human NCI-ADR-RES cells assessed as potentiation of colchicine-induced cytotoxicity by measuring colchicine resistance ratio at 50 nM after 72 hrs by MTT assay relative to parental OVCAR8 cells (reference value: 59); type: cell-based; conditions: ovcar-8, 72 h, 0.05 µM
T1 sequence (P08183 whole entry): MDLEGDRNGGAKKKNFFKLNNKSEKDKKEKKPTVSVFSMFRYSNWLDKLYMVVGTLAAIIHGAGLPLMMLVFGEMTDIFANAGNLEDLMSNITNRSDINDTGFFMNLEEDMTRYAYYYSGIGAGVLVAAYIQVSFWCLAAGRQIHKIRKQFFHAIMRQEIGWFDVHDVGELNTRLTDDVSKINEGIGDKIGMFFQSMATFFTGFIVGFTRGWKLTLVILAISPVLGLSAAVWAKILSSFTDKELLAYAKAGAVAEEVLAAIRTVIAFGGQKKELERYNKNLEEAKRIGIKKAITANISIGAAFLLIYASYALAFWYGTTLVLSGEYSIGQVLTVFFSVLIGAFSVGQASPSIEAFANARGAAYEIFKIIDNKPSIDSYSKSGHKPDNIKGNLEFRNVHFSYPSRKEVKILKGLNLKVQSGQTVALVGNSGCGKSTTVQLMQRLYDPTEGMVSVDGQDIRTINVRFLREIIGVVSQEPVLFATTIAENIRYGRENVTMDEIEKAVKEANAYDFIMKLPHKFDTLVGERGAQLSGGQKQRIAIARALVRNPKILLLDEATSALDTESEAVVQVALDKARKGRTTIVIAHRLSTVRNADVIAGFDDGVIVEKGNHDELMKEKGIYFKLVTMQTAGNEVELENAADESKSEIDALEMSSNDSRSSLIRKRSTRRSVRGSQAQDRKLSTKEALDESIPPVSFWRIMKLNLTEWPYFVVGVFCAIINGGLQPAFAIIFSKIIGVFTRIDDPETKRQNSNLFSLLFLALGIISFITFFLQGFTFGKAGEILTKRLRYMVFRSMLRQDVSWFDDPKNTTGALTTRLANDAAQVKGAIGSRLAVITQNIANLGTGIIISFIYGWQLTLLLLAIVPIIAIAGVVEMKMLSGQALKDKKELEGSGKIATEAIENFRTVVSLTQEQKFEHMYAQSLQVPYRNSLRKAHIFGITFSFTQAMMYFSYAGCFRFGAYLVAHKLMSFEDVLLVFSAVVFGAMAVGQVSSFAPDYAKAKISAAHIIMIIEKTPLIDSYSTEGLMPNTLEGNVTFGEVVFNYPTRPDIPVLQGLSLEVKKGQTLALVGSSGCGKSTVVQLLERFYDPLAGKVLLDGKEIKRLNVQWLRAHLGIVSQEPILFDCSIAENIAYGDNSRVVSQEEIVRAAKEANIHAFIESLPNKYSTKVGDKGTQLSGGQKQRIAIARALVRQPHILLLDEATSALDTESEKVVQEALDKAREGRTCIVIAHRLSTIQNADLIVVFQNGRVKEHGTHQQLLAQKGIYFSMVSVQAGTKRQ
In short: (§1)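 Cells were kept in drug-free DMEM with 10% FCS for 7 days before assay, then plated at 5000 cells/well for 24 h. Drug at various concentrations was added with a nontoxic fixed level of modulator for 72 h, and the read-out was MTT. IC50 came from fitted curves (≥3 experiments). RR = IC50 of the resistant line / IC50 of the parental line.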

KB 3-1 [2] = assay: Induction of apoptosis in human KB-3-1 cells assessed as early apoptotic cells at 1 uM after 48 hrs by Annexin V-FITC/propidium iodide staining based FACS analysis (reference value: 5.1%); type: functional
KB 3-1 [3] = assay: Induction of apoptosis in human KB-3-1 cells assessed as viable cells at 1 uM after 48 hrs by Annexin V-FITC/propidium iodide staining based FACS analysis (reference value: 88.4%); type: functional; conditions: KB 3-1, 48 h, read-out: Activity
[4] = target: T1, ATP-dependent translocase ABCB1; assay: Inhibition of ABCB1 in human KBV1 cells assessed as potentiation of vincristine-induced cytotoxicity by measuring vincristine resistance ratio at 100 nM after 72 hrs by MTT assay relative to parental KB-3-1 cells (reference value: 356); type: cell-based; conditions: kbv1, 72 h, 0.1 µM; in short: as §1
KB-V1 = assay: Induction of apoptosis in human KBV1 cells assessed as late apoptotic cells at 1 uM after 48 hrs by Annexin V-FITC/propidium iodide staining based FACS analysis (reference value: 7.6%); type: functional
[5] = target: T1, ATP-dependent translocase ABCB1; assay: Inhibition of ABCB1 in human KBV1 cells assessed as potentiation of colchicine-induced cytotoxicity by measuring colchicine resistance ratio at 100 nM after 72 hrs by MTT assay relative to parental KB-3-1 cells (reference value: 55); type: cell-based; conditions: kbv1, 72 h, 0.1 µM; in short: as §1

For `COc1ccc2cc1Oc1ccc(cc1)C[C@H]1c3cc(c(OC)cc3CCN1C)Oc1c(OC)c(OC)c(OC)c3c1[C@H](C2)N(C)CC3` [HERNANDEZINE], the Ratio [1] was 46, the Activity (KB 3-1 [2]) was 6.6% and the viability at 1 µM (KB 3-1 [3]) was 88.8%. It also gave a Ratio [4] of 169, an Activity (KB-V1) of 6.7% and a Ratio [5] of 21.
